# Experimental data pooled from the literature.
# Each line is one published result; the experiments were not run side by side.
# JAK1 JH2: Tyrosine-protein kinase JAK1, JH2 (JAK1, Homo sapiens, UniProt P23458)
# JAK1 JH1: Tyrosine-protein kinase JAK1, JH1 (JAK1, Homo sapiens, UniProt P23458)
# JAK1: Tyrosine-protein kinase JAK1 (JAK1, Homo sapiens, UniProt P23458)
Compound,target,assay,conditions,remaining binding
O=C(O)[C@@H]1[C@@H](Cn2nnc3ccccc3c2=O)CC[C@H]1C(=O)c1ccc(OCCC2CCOCC2)cc1,JAK1 JH2,"cell-free assay, competition with immobilised ligand",1 µM,100%
O=C(Nc1c[nH]nc1C(=O)NC1CCNCC1)c1cc(F)cc(F)c1,JAK1 JH1,"binding, competition with immobilised ligand",1 µM,88%
O=C(c1ccc(Nc2ncc(Cl)c(-c3ccc(Cl)s3)n2)cc1)N1CCC(N2CCCC2)CC1,JAK1 JH2,"binding, competition with immobilised ligand",1 µM,3.9%
C[C@H]1CCN(c2nccc(-c3cnn4ncccc34)n2)C1,JAK1,binding,1 µM,62%
COc1ncc2cc3ccccc3nc2c1C#N,JAK1 JH1,"cell-free assay, competition with immobilised ligand",5 µM,93%
N[C@@H]1CCN(c2nccc(-c3cnn4ncccc34)n2)C1,JAK1 JH1,"cell-free assay, competition with immobilised ligand",1 µM,100%
CNC(=O)[C@@H]1CC[C@@H](n2c(-c3ccc4cnccc4c3)nc3ccc(C(=O)NCc4cccc(C(N)=O)c4)cc32)C1,JAK1 JH2,"binding, competition with immobilised ligand",1 µM,60%
Nc1cnc(N2CCc3cc(S(=O)(=O)Nc4c(F)cc(Cl)cc4F)cc(N4CCCC4=O)c32)nc1,JAK1 JH1,"cell-free assay, competition with immobilised ligand",1 µM,100%
O=C(c1ccc(Nc2ncc(Cl)c(-c3cc4ccccc4s3)n2)cc1)N1CCC(N2CCCC2)CC1,JAK1 JH2,"binding, competition with immobilised ligand",1 µM,0.9%
COc1cnc(Nc2cccc(S(N)(=O)=O)c2)nc1N1CCN(c2ccccc2)C(=O)C1,JAK1 JH2,"binding, competition with immobilised ligand",1 µM,44%
Cc1cnc(Nc2ccc(C(=O)N3CCC(N4CCCC4)CC3)cc2)nc1-c1cc2ccccc2s1,JAK1 JH2,"binding, competition with immobilised ligand",1 µM,0%
F[C@@H]1CCN(c2nccc(-c3cnn4ncccc34)n2)C1,JAK1 JH1,"cell-free assay, competition with immobilised ligand",1 µM,100%
COc1ccc2c(c1)O[C@@H](c1ccc(OC)c(OC)c1)C[C@H]2NC(=O)C1(c2ccc3c(c2)OC(F)(F)O3)CC1,JAK1 JH2,"cell-free assay, competition with immobilised ligand",1 µM,90%
CN1CCN(c2ccc(Nc3nccc(-c4cccc([N+](=O)[O-])c4)n3)cc2C(F)(F)F)CC1,JAK1,binding,10 µM,0.25%
CN(C)c1nccc(-c2cnc3ncccn23)n1,JAK1,binding,1 µM,67%
Nc1ncc2c(n1)-c1c([nH]c3ccc(C#CC4CC4)cc13)CCCC2,JAK1 JH1,"binding, competition with immobilised ligand",1 µM,100%
Cc1cnn2ncc(-c3ccnc(N(C)C)n3)c2c1,JAK1 JH1,"cell-free assay, competition with immobilised ligand",1 µM,98%
CN(C)CC#Cc1ccc(OCCCc2sc(N3CCc4cccc(C(=O)Nc5nc6ccccc6s5)c4C3)nc2C(=O)O)c(F)c1,JAK1 JH2,"cell-free assay, competition with immobilised ligand",1 µM,100%
c1cncc(-c2cccc(Nc3nccc(NC4CCCCC4)n3)c2)c1,JAK1 JH1,"binding, competition with immobilised ligand",10 µM,14%
c1ccc(N2CCN(Cc3nc4ccccc4[nH]3)CC2)nc1,JAK1 JH2,"binding, competition with immobilised ligand",1 µM,76%
O=C(NCCCN1CCOCC1)c1ccc(Nc2ncc(Cl)c(-c3ccc(Cl)s3)n2)cc1,JAK1 JH1,"binding, competition with immobilised ligand",1 µM,4.6%
CC1CCCN1c1nccc(-c2cnn3ncccc23)n1 (centres unmarked),JAK1 JH1,"cell-free assay, competition with immobilised ligand",1 µM,100%
CCN1CCN(Cc2ccc(C(=O)Nc3ccc(C)c(Oc4ccc5c(c4)CC(=O)N5)c3)cc2C(F)(F)F)CC1,JAK1 JH1,"binding, competition with immobilised ligand",1 µM,76%
CC1=C(C#N)[C@@H](c2ccc3[nH]nc(C)c3c2)C(C#N)=C(c2ccc(Cl)cc2)N1,JAK1 JH1,"cell-free assay, competition with immobilised ligand",1 µM,100%
O=C(NCCCN1CCOCC1)c1ccc(Nc2nccc(-c3cc4ccccc4s3)n2)cc1,JAK1 JH2,"binding, competition with immobilised ligand",1 µM,41%
COc1cnc(Nc2cccc(S(N)(=O)=O)c2)nc1N1CCN(c2ccccc2)CC1,JAK1 JH1,"binding, competition with immobilised ligand",1 µM,48%
CN(C)c1nccc(-c2cnn3ncccc23)n1,JAK1,binding,1 µM,53%
O=C(c1ccc(Nc2nccc(-c3cc4ccccc4s3)n2)cc1)N1CCC(N2CCCC2)CC1,JAK1 JH1,"binding, competition with immobilised ligand",1 µM,82%
CCC(=N\O)/C(C)=C/c1ccc(F)cc1,JAK1 JH2,"cell-free assay, competition with immobilised ligand",1 µM,88%
CN(C)c1ncc(F)c(-c2cnn3ncccc23)n1,JAK1 JH1,"cell-free assay, competition with immobilised ligand",1 µM,100%
O=C(NCC1CCOCC1)c1n[nH]cc1NC(=O)c1c(F)cccc1F,JAK1 JH1,"binding, competition with immobilised ligand",1 µM,100%
CC1=C(C#N)C(c2ccc3c(c2)c(NC(=O)c2ccccc2C)nn3C)C(C#N)=C(C)N1,JAK1 JH1,"cell-free assay, competition with immobilised ligand",1 µM,100%
